Measles CPE – compounds protecting cells from measles virus cytopathic effect, primary screen, measles RdRp inhibitor project, single point, MLSMR library, absorbance. 1.5% of 140,000 active. Measles virus-infected cells, CPE protection. protection (pct of control), % at 4 µM; in the data active means protection mostly above about 24%, no sharp cut-off; inactive means mostly below about 26%
Yeast growth inh – growth inhibitors of yeast BB579 in restrictive medium, primary screen, yeast lifespan-shortening project, S. cerevisiae; inhibition, % at 10 µM; AID 804, 2007; OD615, 48 h; 0.51% of 140,000 active;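 active means inhibition above a set limit, 3 SD over the mean compound inhibition, cut at about 44% in these data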
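Detection: OD615 turbidity measurement; Material: Saccharomyces cerevisiae DeaD strain BB579, replicative lifespan model yeast; Timing: 48 h exposure, 30 °C; Doses: single 10 µM dose; Medium: CSMM-D restrictive synthetic medium containing dextrose (glucose); Controls: amphotericin B at 10 µg/mL as positive control.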
RAM inhibit – inhibitors of the yeast RAM network, primary screen, dse1pr::URA3 reporter, 5-FOA selection. 1.8% of 190,000 active. inhibition, % at 50 µM. S. cerevisiae dse1pr::URA3 reporter, 5-FOA growth OD615, 2 d; analog-sensitive cbk1-as2 kinase mutant strain;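 active means inhibition above a set limit, 3 SD over mean compound inhibition, cut at about 8.4% in these data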;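 further: inhibition rescues growth on 5-FOA so higher OD means more RAM inhibition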
Yeast lifespan up – compounds extending yeast replicative lifespan, primary screen, S. cerevisiae, OD615; S. cerevisiae growth with nicotinamide; deaD strain in restrictive glucose medium; inhibition of the nicotinamide effect, % at 10 µM; 0.68% of 130,000 active; AID 775, 2007;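 active means inhibition above a set limit, placed 3 SD over the median of all compounds, cut at about 26% in these data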
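System: Modified budding yeast, DeaD strain | Buffer or medium: Restrictive glucose medium | Also added: 1.5 mM nicotinamide | Doses: 10 µM single point, 0.25% DMSO | Schedule: 48 h compound exposure at 30 °C, humidified | Detection: Absorbance at 615 nm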
Hits are given with their value. This is a sample that favours compounds with a hit; in the whole collection about 3.6% have one here.

How did O=C(/C=C/c1ccc(OC2CSC2)cc1)c1ccc(Cl)cc1 do in these assays?
Measles CPE: inactive; Yeast growth inh: inactive; RAM inhibit: inactive; Yeast lifespan up: inactive

Results for COc1ccnc(Oc2ccc(F)cc2)c1C(=O)N/C=N/OCc1ccc(Cl)cc1Cl ?
Measles CPE: 29; Yeast growth inh: inactive; RAM inhibit: inactive; Yeast lifespan up: inactive

What do the screens show for `Cc1ccccc1C(C(=O)NC1CCCC1)N(C(=O)Cc1cccs1)c1ccc2c(c1)OCCO2` (configuration not stated)?
Measles CPE: inactive; Yeast growth inh: inactive; RAM inhibit: inactive; Yeast lifespan up: inactive

What do the screens show for `CC(C)c1ccc(-c2c(C#N)c(N)nc(SCC(=O)N3CCCCCC3)c2C#N)cc1`?
Measles CPE: inactive; Yeast growth inh: inactive; RAM inhibit: inactive; Yeast lifespan up: inactive

Results for Cc1nc2ncnn2c(C)c1CCC(=O)N1CCc2ccccc21 ?
Measles CPE: 40; Yeast growth inh: inactive; RAM inhibit: inactive; Yeast lifespan up: inactive

How did Cc1ccc(NC(=O)c2ccc(CSc3nnc(-c4ccncc4)n3C)cc2)c(C)c1 do in these assays?
Measles CPE: 100; Yeast growth inh: inactive; RAM inhibit: inactive; Yeast lifespan up: inactive

What do the screens show for `CCC(C)Cn1c(S(=O)(=O)O)nc2ccccc21` (configuration not stated)?
Measles CPE: 50; Yeast growth inh: inactive; RAM inhibit: inactive; Yeast lifespan up: inactive

Results for CCCS(=O)(=O)n1nc(-c2ccc(OC)cc2)cc1N ?
Measles CPE: 27; Yeast growth inh: inactive; RAM inhibit: inactive; Yeast lifespan up: inactive

What do the screens show for `COC(=O)c1nn(-c2cccc(C)c2)c2nnc(Cc3ccc(C)cc3)c(=O)n12`?
Measles CPE: inactive; Yeast growth inh: inactive; RAM inhibit: inactive; Yeast lifespan up: inactive

How did CCc1ccc(OC(C)c2nnc(SCC(=O)Nc3ncccc3C)n2C)cc1 (configuration not stated) do in these assays?
Measles CPE: inactive; Yeast growth inh: inactive; RAM inhibit: inactive; Yeast lifespan up: inactive

How did Cc1cc(=O)[nH]c(N/N=C/c2ccc(OC(=O)c3cccnc3)cc2)n1 do in these assays?
RAM inhibit: inactive

How did CC(C)OCCCNS(=O)(=O)c1ccc2ccccc2c1 do in these assays?
Measles CPE: 30; Yeast growth inh: inactive; RAM inhibit: inactive; Yeast lifespan up: 108

What do the screens show for `c1ccc(CSc2ccc(-c3cccs3)nn2)cc1`?
Measles CPE: 28; Yeast growth inh: inactive; RAM inhibit: inactive; Yeast lifespan up: inactive

What do the screens show for `CC1(C)Cc2ccccc2-c2nnc(SCC(=O)Nc3ccc4c(c3)OCO4)n21`?
Measles CPE: inactive; Yeast growth inh: inactive; RAM inhibit: inactive; Yeast lifespan up: 81

How did CCOC(=O)c1c(-c2cccs2)csc1NC(C)=O do in these assays?
Measles CPE: inactive; Yeast growth inh: inactive; RAM inhibit: inactive

Results for COc1ccc(/C=C/C=C2\NC(=S)NC2=O)cc1 ?
RAM inhibit: 10.2

What do the screens show for `CC(=O)OCC1OC(Nc2cccc(C)c2)C(OC(C)=O)C(OC(C)=O)C1OC(C)=O` (configuration not stated)?
Measles CPE: inactive; Yeast growth inh: inactive; RAM inhibit: inactive; Yeast lifespan up: inactive

What do the screens show for `CCOC(=O)c1c(-c2ccc(C)s2)csc1NC(=O)c1cccs1`?
Measles CPE: inactive; Yeast growth inh: inactive; RAM inhibit: inactive; Yeast lifespan up: inactive

Results for CCC(=O)Nc1ccccc1C(=O)OCC(=O)c1ccccc1 ?
Measles CPE: inactive; Yeast growth inh: inactive; RAM inhibit: inactive; Yeast lifespan up: inactive

What do the screens show for `C#CC[N+](C)(C)CCCCCCCCCC`?
Measles CPE: 27.7; Yeast growth inh: inactive; RAM inhibit: inactive; Yeast lifespan up: inactive

How did CC1CCN(c2nncc3ccccc23)CC1 do in these assays?
Measles CPE: inactive; Yeast growth inh: inactive; RAM inhibit: inactive; Yeast lifespan up: 30

How did CCOC(=O)CSC(=S)NC(=O)c1ccc(OC)cc1 do in these assays?
Measles CPE: inactive; Yeast growth inh: inactive; RAM inhibit: inactive; Yeast lifespan up: 40

Results for COc1ccccc1CC(=O)Nc1ccc2nc(C)sc2c1 ?
Measles CPE: inactive; Yeast growth inh: inactive; RAM inhibit: inactive; Yeast lifespan up: inactive

How did O=[N+]([O-])c1ccccc1-c1cc(-c2cc(Cl)ccc2O)n[nH]1 do in these assays?
Measles CPE: inactive; Yeast growth inh: 95.9; RAM inhibit: inactive; Yeast lifespan up: inactive

Results for CN(C)CCCC(=O)c1ccc2c(c1)OCO2 ?
Measles CPE: 35.3; Yeast growth inh: inactive; RAM inhibit: inactive; Yeast lifespan up: inactive

Screening data (PubChem)
